Experimental data as given in ChEMBL document CHEMBL1152161, “A facile synthesis, antibacterial, and antitubercular studies of some piperidin-4-one and tetrahydropyridine derivatives” (2008).
Values after ≈ are worked out from the molar mass of the structure shown. Active and inactive are the calls of the source. The rule behind the calls is not given here.

system: Staphylococcus aureus; assay: Antibacterial activity against Staphylococcus aureus by broth micro dilution method; type: functional; conditions: not given
Procedure, shortened: (§1)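 MIC90 was found by broth microdilution following NCCLS methods. Compounds were tested up to a top concentration of […]. Linezolid and trovafloxacin served as positive controls and DMSO as the negative control.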

Compound	MIC90
CCOC(=O)C1=C(OS(=O)(=O)c2cccs2)CC(c2ccccc2)N(C(=O)CCl)C1c1ccccc1 (stereo not drawn)	32 µg/mL (≈ 58.6 µM)
CCOC(=O)C1=C(OS(=O)(=O)c2ccc([N+](=O)[O-])cc2)CC(c2ccccc2)N(C(=O)CCl)C1c1ccccc1 (stereo not drawn)	16 µg/mL (≈ 27.3 µM)

system: Staphylococcus aureus; assay: Antibacterial activity against methicillin-resistant Staphylococcus aureus by broth micro dilution method; type: functional; conditions: not given
Procedure, shortened: (§2)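 MIC90 was determined by broth microdilution following NCCLS methods. Linezolid and trovafloxacin were run as positive controls, with DMSO as the negative control. Compounds were tested up to a top concentration of 128.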

Compound	MIC90
CCOC(=O)C1=C(OS(=O)(=O)c2cccs2)CC(c2ccccc2)N(C(=O)CCl)C1c1ccccc1 (stereo not drawn)	64 µg/mL (≈ 117 µM)
CCOC(=O)C1=C(OS(=O)(=O)c2ccc([N+](=O)[O-])cc2)CC(c2ccccc2)N(C(=O)CCl)C1c1ccccc1 (stereo not drawn)	64 µg/mL (≈ 109 µM)

system: Staphylococcus epidermidis; assay: Antibacterial activity against Staphylococcus epidermidis by broth micro dilution method; type: functional; conditions: not given; procedure, shortened: as §2

Compound	MIC90
CCOC(=O)C1=C(OS(=O)(=O)c2cccs2)CC(c2ccccc2)N(C(=O)CCl)C1c1ccccc1 (stereo not drawn)	64 µg/mL (≈ 117 µM)
CCOC(=O)C1=C(OS(=O)(=O)c2ccc([N+](=O)[O-])cc2)CC(c2ccccc2)N(C(=O)CCl)C1c1ccccc1 (stereo not drawn)	64 µg/mL (≈ 109 µM)

system: Staphylococcus epidermidis; assay: Antibacterial activity against methicillin-resistant Staphylococcus epidermidis by broth micro dilution method; type: functional; conditions: not given; procedure, shortened: as §2

Compound	MIC90
CCOC(=O)C1=C(OS(=O)(=O)c2cccs2)CC(c2ccccc2)N(C(=O)CCl)C1c1ccccc1 (stereo not drawn)	128 µg/mL (≈ 234 µM)
CCOC(=O)C1=C(OS(=O)(=O)c2ccc([N+](=O)[O-])cc2)CC(c2ccccc2)N(C(=O)CCl)C1c1ccccc1 (stereo not drawn)	64 µg/mL (≈ 109 µM)

system: Enterococcus faecalis; assay: Antibacterial activity against Enterococcus faecalis by broth micro dilution method; type: functional; conditions: not given; procedure, shortened: as §1

Compound	MIC90
CCOC(=O)C1=C(OS(=O)(=O)c2ccc([N+](=O)[O-])cc2)CC(c2ccccc2)N(C(=O)CCl)C1c1ccccc1 (stereo not drawn)	16 µg/mL (≈ 27.3 µM)

system: Enterococcus faecalis; assay: Antibacterial activity against vancomycin-resistant Enterococcus faecalis by broth micro dilution method; type: functional; conditions: not given; procedure, shortened: as §2

Compound	MIC90
CCOC(=O)C1=C(OS(=O)(=O)c2ccc([N+](=O)[O-])cc2)CC(c2ccccc2)N(C(=O)CCl)C1c1ccccc1 (stereo not drawn)	32 µg/mL (≈ 54.7 µM)

system: Enterococcus faecalis; assay: Antibacterial activity against vancomycin and linezolid-resistant Enterococcus faecalis by broth micro dilution method; type: functional; conditions: not given; procedure, shortened: as §2

Compound	MIC90
CCOC(=O)C1=C(OS(=O)(=O)c2ccc([N+](=O)[O-])cc2)CC(c2ccccc2)N(C(=O)CCl)C1c1ccccc1 (stereo not drawn)	64 µg/mL (≈ 109 µM)

system: Enterococcus faecium; assay: Antibacterial activity against Enterococcus faecium by broth micro dilution method; type: functional; conditions: not given; procedure, shortened: as §1

Compound	MIC90
CCOC(=O)C1=C(OS(=O)(=O)c2ccc([N+](=O)[O-])cc2)CC(c2ccccc2)N(C(=O)CCl)C1c1ccccc1 (stereo not drawn)	32 µg/mL (≈ 54.7 µM)

system: Enterococcus faecium; assay: Antibacterial activity against vancomycin-resistant Enterococcus faecium by broth micro dilution method; type: functional; conditions: not given; procedure, shortened: as §2

Compound	Activity
CCOC(=O)C1=C(OS(=O)(=O)c2cccs2)CC(c2ccccc2)N(C(=O)CCl)C1c1ccccc1 (stereo not drawn)	32 µg/mL

same assay, conditions: Enterococcus faecium

Compound	MIC90
CCOC(=O)C1=C(OS(=O)(=O)c2ccc([N+](=O)[O-])cc2)CC(c2ccccc2)N(C(=O)CCl)C1c1ccccc1 (stereo not drawn)	16 µg/mL (≈ 27.3 µM)

system: Enterococcus faecalis; assay: Antibacterial activity against Enterococcus faecalis at 128 ug/mL by broth micro dilution method; type: functional, organism-based; conditions: not given

Compound	Activity
CCOC(=O)C1=C(OS(=O)(=O)c2cccs2)CC(c2ccccc2)N(C(=O)CCl)C1c1ccccc1 (stereo not drawn)	inactive

system: Enterococcus faecalis; assay: Antibacterial activity against vancomycin-resistant Enterococcus faecalis at 128 ug/mL by broth micro dilution method; type: functional, organism-based; conditions: not given; procedure, shortened: as §2

Compound	Activity
CCOC(=O)C1=C(OS(=O)(=O)c2cccs2)CC(c2ccccc2)N(C(=O)CCl)C1c1ccccc1 (stereo not drawn)	inactive

system: Enterococcus faecalis; assay: Antibacterial activity against vancomycin and linezolid-resistant Enterococcus faecalis at 128 ug/mL by broth micro dilution method; type: functional, organism-based; conditions: not given; procedure, shortened: as §2

Compound	Activity
CCOC(=O)C1=C(OS(=O)(=O)c2cccs2)CC(c2ccccc2)N(C(=O)CCl)C1c1ccccc1 (stereo not drawn)	inactive

system: Enterococcus faecium; assay: Antibacterial activity against Enterococcus faecium at 128 ug/mL by broth micro dilution method; type: functional, organism-based; conditions: not given

Compound	Activity
CCOC(=O)C1=C(OS(=O)(=O)c2cccs2)CC(c2ccccc2)N(C(=O)CCl)C1c1ccccc1 (stereo not drawn)	inactive

system: Escherichia coli; assay: Antibacterial activity against Escherichia coli LCB0010 at 128 ug/mL by broth micro dilution method; type: functional, organism-based; conditions: not given

Compound	Activity
CCOC(=O)C1=C(OS(=O)(=O)c2cccs2)CC(c2ccccc2)N(C(=O)CCl)C1c1ccccc1 (stereo not drawn)	inactive
CCOC(=O)C1=C(OS(=O)(=O)c2ccc([N+](=O)[O-])cc2)CC(c2ccccc2)N(C(=O)CCl)C1c1ccccc1 (stereo not drawn)	inactive

system: Escherichia coli; assay: Antibacterial activity against Escherichia coli LCB0011 by broth micro dilution method; type: functional; conditions: not given; procedure, shortened: as §1

Compound	MIC90
CCOC(=O)C1=C(OS(=O)(=O)c2cccs2)CC(c2ccccc2)N(C(=O)CCl)C1c1ccccc1 (stereo not drawn)	128 µg/mL (≈ 234 µM)
CCOC(=O)C1=C(OS(=O)(=O)c2ccc([N+](=O)[O-])cc2)CC(c2ccccc2)N(C(=O)CCl)C1c1ccccc1 (stereo not drawn)	128 µg/mL (≈ 219 µM)

system: Klebsiella pneumoniae; assay: Antibacterial activity against Klebsiella pneumoniae by broth micro dilution method; type: functional; conditions: not given; procedure, shortened: as §1

Compound	MIC90
CCOC(=O)C1=C(OS(=O)(=O)c2ccc([N+](=O)[O-])cc2)CC(c2ccccc2)N(C(=O)CCl)C1c1ccccc1 (stereo not drawn)	64 µg/mL (≈ 109 µM)

system: Moraxella catarrhalis; assay: Antibacterial activity against Moraxella catarrhalis by broth micro dilution method; type: functional; conditions: not given; procedure, shortened: as §1

Compound	MIC90
CCOC(=O)C1=C(OS(=O)(=O)c2cccs2)CC(c2ccccc2)N(C(=O)CCl)C1c1ccccc1 (stereo not drawn)	32 µg/mL (≈ 58.6 µM)
CCOC(=O)C1=C(OS(=O)(=O)c2ccc([N+](=O)[O-])cc2)CC(c2ccccc2)N(C(=O)CCl)C1c1ccccc1 (stereo not drawn)	32 µg/mL (≈ 54.7 µM)

system: Escherichia coli; assay: Antibacterial activity against Escherichia coli LCB0012 at 128 ug/mL by broth micro dilution method; type: functional, organism-based; conditions: not given

Compound	Activity
CCOC(=O)C1=C(OS(=O)(=O)c2cccs2)CC(c2ccccc2)N(C(=O)CCl)C1c1ccccc1 (stereo not drawn)	inactive
CCOC(=O)C1=C(OS(=O)(=O)c2ccc([N+](=O)[O-])cc2)CC(c2ccccc2)N(C(=O)CCl)C1c1ccccc1 (stereo not drawn)	inactive

system: Pseudomonas aeruginosa; assay: Antibacterial activity against Pseudomonas aeruginosa at 128 ug/mL by broth micro dilution method; type: functional, organism-based; conditions: not given

Compound	Activity
CCOC(=O)C1=C(OS(=O)(=O)c2cccs2)CC(c2ccccc2)N(C(=O)CCl)C1c1ccccc1 (stereo not drawn)	inactive
CCOC(=O)C1=C(OS(=O)(=O)c2ccc([N+](=O)[O-])cc2)CC(c2ccccc2)N(C(=O)CCl)C1c1ccccc1 (stereo not drawn)	inactive

system: Klebsiella pneumoniae; assay: Antibacterial activity against Klebsiella pneumoniae at 128 ug/mL by broth micro dilution method; type: functional, organism-based; conditions: not given

Compound	Activity
CCOC(=O)C1=C(OS(=O)(=O)c2cccs2)CC(c2ccccc2)N(C(=O)CCl)C1c1ccccc1 (stereo not drawn)	inactive

system: Haemophilus influenzae; assay: Antibacterial activity against Haemophilus influenzae at 128 ug/mL by broth micro dilution method; type: functional, organism-based; conditions: not given

Compound	Activity
CCOC(=O)C1=C(OS(=O)(=O)c2cccs2)CC(c2ccccc2)N(C(=O)CCl)C1c1ccccc1 (stereo not drawn)	inactive
CCOC(=O)C1=C(OS(=O)(=O)c2ccc([N+](=O)[O-])cc2)CC(c2ccccc2)N(C(=O)CCl)C1c1ccccc1 (stereo not drawn)	inactive

system: Mycobacterium tuberculosis; assay: Antitubercular activity against Mycobacterium tuberculosis H37Rv ATCC 27294 by radiometric respiratory technique; type: functional; conditions: not given

Compound	MIC
CCOC(=O)C1=C(OS(=O)(=O)c2cccs2)CC(c2ccccc2)N(C(=O)CCl)C1c1ccccc1 (stereo not drawn)	32 µg/mL (≈ 58.6 µM)
CCOC(=O)C1=C(OS(=O)(=O)c2ccc([N+](=O)[O-])cc2)CC(c2ccccc2)N(C(=O)CCl)C1c1ccccc1 (stereo not drawn)	16 µg/mL (≈ 27.3 µM)

system: Mycobacterium tuberculosis; assay: Antitubercular potency, ratio of Isoniazid MIC to drug MIC against Mycobacterium tuberculosis H37Rv ATCC 27294; type: functional; conditions: not given

Compound	Ratio
CCOC(=O)C1=C(OS(=O)(=O)c2cccs2)CC(c2ccccc2)N(C(=O)CCl)C1c1ccccc1 (stereo not drawn)	0.78
CCOC(=O)C1=C(OS(=O)(=O)c2ccc([N+](=O)[O-])cc2)CC(c2ccccc2)N(C(=O)CCl)C1c1ccccc1 (stereo not drawn)	1.56

system: Mycobacterium tuberculosis; assay: Antitubercular potency, ratio of Rifampicin MIC to drug MIC against Mycobacterium tuberculosis H37Rv ATCC 27294; type: functional; conditions: not given

Compound	Ratio
CCOC(=O)C1=C(OS(=O)(=O)c2cccs2)CC(c2ccccc2)N(C(=O)CCl)C1c1ccccc1 (stereo not drawn)	100
CCOC(=O)C1=C(OS(=O)(=O)c2ccc([N+](=O)[O-])cc2)CC(c2ccccc2)N(C(=O)CCl)C1c1ccccc1 (stereo not drawn)	200
